Results reported in ChEMBL document CHEMBL3351307, “Synthesis and structure-activity relationships of novel, potent, orally active hypoxia-inducible factor-1 inhibitors” (Bioorg Med Chem, 2014).
Active and inactive are the calls of the source. The rule behind the calls is not given here.

Key:
[1] = target: Hypoxia inducible factors; HIF-1-alpha, HIF-2-alpha (Homo sapiens, UniProt Q16665+Q99814); experiment: Inhibition of HIF1 signaling in human U251 cells expressing VEGF by VEGF promoter-driven PLAP reporter gene assay; type: cell-based; conditions: u-251
Outline: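 U251/VEGF-PLAP reporter cells seeded at 4.0 × 10⁴ cells/well and incubated overnight before compounds were added. Compounds were dissolved in DMSO and diluted in culture medium, final DMSO ≤0.2% (v/v). Cells grown in DMEM with 10% FBS at 37 °C, 5% CO₂, under 21% O₂ (normoxia) or 2% O₂ (hypoxia).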

[2] = test system: U-251; experiment: Antitumor activity against human U251 cells xenografted in BALB/cA mouse assessed as delay in tumor growth at 12.5 to 100 mg/kg, po dosed daily for 11 days; type: functional, organism-based
Outline: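 Untransfected U251 cells injected subcutaneously into flank or hind leg of female BALB/cA nu/nu mice and grown to about 300 mm³. Mice stratified into groups of 5 with similar mean tumor volume. Dosed orally at 10 mL/kg once daily for 11 days. Vehicle was DMSO/Tween-80 (35:65) diluted 5-fold with saline just before dosing. Tumor volume (length × diameter²/2) measured twice weekly and expressed relative to pretreatment size.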

[3] = test system: Mus musculus; experiment: Suppression of HIF1alpha mRNA expression in BALB/cA mouse xenografted with human U251 cells at 50 to 100 mg/kg, po after 24 hrs; type: functional, organism-based; conditions: U-251
[4] = test system: Mus musculus; experiment: Toxicity in BALB/cA mouse xenografted with human U251 cells assessed as reduction in body weight at 12.5 to 100 mg/kg, po dosed daily for 11 days; type: organism-based, U-251; design: dose 12.5-100 mg/kg, route oral; conditions: in vivo, 264 h
Outline: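 Female BALB/cA nu/nu mice carried subcutaneous untransfected U251 tumors of about 300 mm³, 5 per group. Given oral doses at 10 mL/kg once daily for 11 days in DMSO/Tween-80 (35:65) diluted 5-fold in saline. Body weight was followed alongside tumor volume.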

[5] = test system: Mus musculus; experiment: Toxicity in BALB/cA mouse xenografted with human U251 cells assessed as mouse survival at 50 mg/kg/day, po; type: organism-based, U-251; design: route oral; conditions: in vivo
Outline: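 Survival model: untransfected U251 cells implanted intracranially in athymic mice. Oral dosing once daily for about 50 days. Dose formulated in DMSO/Tween-80 (35:65) and diluted 5-fold with saline immediately before administration.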

[6] = test system: Mus musculus; experiment: Suppression of HIF1alpha protein expression in BALB/cA mouse xenografted with human U251 cells at 50 to 100 mg/kg, po after 24 hrs by ELISA; type: functional, organism-based; conditions: U-251
Outline: (§1)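 Female BALB/cA nu/nu mice bearing subcutaneous untransfected U251 tumors (~300 mm³) got a single oral dose at 10 mL/kg in DMSO/Tween-80 (35:65) diluted 5-fold with saline. Tumors harvested 24 h later, frozen in liquid nitrogen and fragmented, then lysed in Tris pH 7.5/NaCl/Triton X-100 buffer and centrifuged. HIF-1α measured by ELISA, normalized to BCA total protein, expressed as % of vehicle control. Mean of three animals.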

[7] = test system: Mus musculus; experiment: Suppression of HIF1alpha protein expression in BALB/cA mouse xenografted with human U251 cells at 12.5 mg/kg, po after 3 hrs by ELISA; type: functional, organism-based; design: dose 12.5 mg/kg; conditions: U-251
Outline: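 Single oral dose given to female nude BALB/cA mice with subcutaneous U251 xenografts. Tumors collected at 3, 12, 16 and 24 h after dosing. HIF-1α in total tumor extracts measured by ELISA and normalized to total protein. Mean ± SD reported.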

[8] = test system: U-251; experiment: Suppression of hypoxia-induced HIF1alpha protein expression in human U251 cells at 0.0001 to 1 uM incubated for 6 hrs in presence of 25 uM proteasome inhibitor MG132 by ELISA method; type: functional, cell-based
Outline: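 Untransfected U251 cells (4 × 10⁴/well) were incubated with graded compound concentrations for 6 h under 21% O₂, 2% O₂, or 2% O₂ with 25 µM MG132. Lysates were diluted fivefold in PBS/1% BSA and HIF-1α measured by ELISA. Mean of two wells.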

[9] = test system: U-251; experiment: Suppression of HIF1alpha mRNA expression in human U251 cells; type: functional, cell-based
[10] = test system: U-251; experiment: Suppression of hypoxia-induced HIF1alpha protein expression in human U251 cells at 0.0001 to 1 uM incubated for 6 hrs by ELISA method; type: functional, cell-based
Outline: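 Untransfected U251 cells at 4 × 10⁴ cells/well were exposed to compound for 6 h under hypoxia (2% O₂), with normoxia (21% O₂) as comparison. Cells were lysed in Tris/NaCl/Triton buffer, lysate diluted fivefold in PBS with 1% BSA, and HIF-1α quantified by ELISA. Mean of two wells.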

[11] = test system: U-251; experiment: Suppression of deferoxamine-induced HIF1alpha protein expression in human U251 cells at 0.0001 to 1 uM incubated for 6 hrs by ELISA method; type: functional, cell-based
Outline: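 Untransfected U251 cells at 4 × 10⁴ cells/well were treated for 6 h with a range of compound concentrations. Conditions were 21% O₂, 2% O₂, or 21% O₂ plus 100 µM deferoxamine. Cells were lysed, lysate diluted fivefold in PBS/1% BSA, and HIF-1α measured by total HIF-1α ELISA. Mean of two wells.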

[12] = test system: Mus musculus; experiment: Suppression of HIF1alpha protein expression in BALB/cA mouse xenografted with human U251 cells at 6.25 to 12.5 mg/kg, po after 24 hrs by ELISA; type: functional, organism-based; conditions: U-251; outline: as §1
[13] = test system: Mus musculus; experiment: Toxicity in BALB/cA mouse xenografted with human U251 cells assessed as reduction in body weight at 12.5 mg/kg, po after 24 hrs; type: organism-based, U-251; design: dose 12.5 mg/kg, route oral; scale not given: the % may be the effect or the level left; conditions: in vivo
Outline: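 Nude female BALB/cA mice bearing subcutaneous U251 tumors received one oral dose (10 mL/kg; DMSO/Tween-80 35:65 diluted 5-fold with saline). Body weight was compared with vehicle controls 24 h after dosing.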

Row | IC50 [1] | Structure (SMILES) | further results
1 | 14 nM | O=C(Nc1ccc(C(F)(F)F)cc1)c1ccc(CN2CCN(Cc3cccnc3)CC2)cc1 | 
2 | 560 nM | O=C(Nc1ccc(I)cc1)c1ccc(CN2CCOCC2)cc1 | 
3 | > 10000 nM | O=C(Nc1ccc(C(F)(F)F)cc1)c1ccccc1CN1CCOCC1 | 
4 | 120 nM | CN(CCN(C)Cc1cccnc1)Cc1ccc(C(=O)Nc2ccc(C(F)(F)F)cc2)cc1 | 
5 | 30 nM | C[C@@H]1CN(Cc2ccc(C(=O)Nc3ccc(C(F)(F)F)cc3)cc2)CCN1Cc1cccnc1 | 
6 | 2500 nM | O=C(Nc1ccc(CN2CCOCC2)cc1)c1ccc(I)cc1 | 
7 | 280 nM | O=C(Nc1ccc(C(F)(F)F)cc1)c1ccc(CN2CCOCC2)cc1 | 
8 | 35 nM | C[C@H]1CN(Cc2ccc(C(=O)Nc3ccc(C(F)(F)F)cc3)cc2)CCN1Cc1cccnc1 | 
9 | 3.3 nM | C[C@H]1CN(Cc2cccnc2)CCN1Cc1ccc(C(=O)Nc2ccc(C(F)(F)F)cc2)cc1 | 
10 | 4000 nM | O=C(Nc1ccc(C(F)(F)F)cn1)c1ccc(CN2CCOCC2)cc1 | 
11 | 230 nM | O=C(Nc1ccc(C(F)(F)F)cc1)c1ccc(CN2CCOCC2)cn1 | 
12 | 2.6 nM | C[C@H]1CN(Cc2cccnc2)CCN1Cc1ccc(C(=O)Nc2ccc(C#CC34CC5CC(CC(C5)C3)C4)cc2)cc1 | 
13 | 2200 nM | CN(C(=O)c1ccc(CN2CCOCC2)cc1)c1ccc(I)cc1.Cl | 
14 | 3.1 nM | O=C(Nc1ccc(C#CC2CCCCC2)cc1)c1ccc(CN2CCN(Cc3cccnc3)CC2)cc1 | 
15 | 4500 nM | O=C(Nc1ccc(C(F)(F)F)cc1)c1ccc(CN2CCOCC2)nc1 | 
16 | 1600 nM | O=C(Nc1ccc(C(F)(F)F)cc1)c1ccc(CN2CCOCC2)s1 | 
17 | 880 nM | FC(F)(F)c1ccc(/C=C/c2ccc(CN3CCOCC3)cc2)cc1 | 

Row | IC50 [1] | Structure (SMILES) | further results
18 | 5400 nM | O=C(Nc1ccccc1)c1ccc(CN2CCOCC2)cc1 | 
19 | 1.1 nM | COCc1ccc(CN2CCN(Cc3ccc(C(=O)Nc4ccc(C#CC56CC7CC(CC(C7)C5)C6)cc4)cc3)[C@@H](C)C2)cn1 | 
20 | 110 nM | O=C(Nc1ccc(C(F)(F)F)cc1)c1ccc(CC2CCN(Cc3ccncc3)CC2)cc1 | 
21 | > 20000 nM | O=C(Nc1ccccc1I)c1ccc(CN2CCOCC2)cc1 | 
22 | 34 nM | O=C(Nc1ccc(C#Cc2cccnc2)cc1)c1ccc(CN2CCN(Cc3cccnc3)CC2)cc1 | 
23 | 5.8 nM | Nc1ncccc1C(=O)N1CCN(Cc2ccc(C(=O)Nc3ccc(C#CC45CC6CC(CC(C6)C4)C5)cc3)cc2)CC1 | 
24 | 7.9 nM | O=C(Nc1ccc(C(F)(F)F)cc1)c1ccc(CN2CCN(Cc3ccncc3)CC2)cc1 | 
25 | > 10000 nM | O=C(Nc1ccc(C(F)(F)F)cc1)c1cccc(CN2CCOCC2)c1 | 
26 | 2200 nM | O=C(Nc1cccc(I)c1)c1ccc(CN2CCOCC2)cc1 | 
27 | 0.97 nM | O=C(Nc1ccc(C#CC23CC4CC(CC(C4)C2)C3)cc1)c1ccc(CN2CCN(Cc3cccnc3)CC2)cc1 | 
28 | 13900 nM | COc1ccc(NC(=O)c2ccc(CN3CCOCC3)cc2)cc1 | 
29 | 2500 nM | Ic1ccc(NCc2ccc(CN3CCOCC3)cc2)cc1 | 
30 | 13 nM | C[C@@H]1CN(Cc2cccnc2)CCN1Cc1ccc(C(=O)Nc2ccc(C(F)(F)F)cc2)cc1 | 
31 | 7.9 nM | O=C(Nc1ccc(C#Cc2ccccc2)cc1)c1ccc(CN2CCN(Cc3cccnc3)CC2)cc1 | inhibition [3]: inactive; inhibition [8]: inactive; inhibition [9]: inactive; inhibition [6]: Active; inhibition [10]: Active; inhibition [11]: inactive
32 | > 200 nM | O=C(Nc1ccc(C#CC2(O)CCCCC2)cc1)c1ccc(CN2CCN(Cc3cccnc3)CC2)cc1 | 
33 | 0.47 nM | COCCOCc1ccc(CN2CCN(Cc3ccc(C(=O)Nc4ccc(C#CC56CC7CC(CC(C7)C5)C6)cc4)cc3)[C@@H](C)C2)cn1 | inhibition [12]: Active; Activity [13]: 92%
34 | 13 nM | O=C(Nc1ccc(C(F)(F)F)cc1)c1ccc(CN2CCN(Cc3ccccc3)CC2)cc1 | 

Row | Structure (SMILES) | IC50 [1] | further results
35 | Nc1ncccc1C(=O)N1CCN(Cc2ccc(C(=O)Nc3ccc(C#Cc4ccccc4)cc3)cc2)CC1 | 21 nM | TGI [2]: Active; inhibition [3]: inactive; Activity [4]: Non-toxic; Survival [5]: 50 days; inhibition [6]: Active; inhibition [7]: Active
